Converted amounts (≈) assume the structure as drawn. The source made the active and inactive calls. The rule behind the calls is not given here.
How the values were obtained:
Format in all cases: functional
[1] = test system: Colletotrichum gloeosporioides; experiment: Antifungal activity against Colletotrichum gloeosporioides Penz-QDAU 9 by microplate XTT assay
Outline: (§1)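 Plant-pathogenic fungi, provided by Qingdao Agricultural University, were tested in a microplate assay with amphotericin B as the positive control.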

[2] = (§2) Antifungal activity against Fusarium oxysporum f.sp. radicis-lycopersici QDAU 5 by microplate XTT assay; outline: as §1
Bipolaris sorokiniana = experiment: Antifungal activity against Bipolaris sorokiniana QDAU 7 by microplate XTT assay; outline: as §1
Penicillium digitatum = experiment: Antifungal activity against Penicillium digitatum QDAU 11 by microplate XTT assay; outline: as §1
[3] = (§3) Antifungal activity against Fusarium oxysporum f.sp.momordicae QDAU 17 by microplate XTT assay; outline: as §1
Edwardsiella tarda = experiment: Antibacterial activity against Edwardsiella tarda QDIO 2 by microplate XTT assay
Outline: (§4)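 Bacterial strains tested in a microplate assay with chloramphenicol as the positive control. Activity is reported as MIC in μg/mL.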

[4] = test system: Ceratobasidium cornigerum; experiment: Antifungal activity against Ceratobasidium cornigerum QDAU 8 by microplate XTT assay; outline: as §1
Pseudomonas aeruginosa = experiment: Antibacterial activity against Pseudomonas aeruginosa QDIO 4 by microplate XTT assay; outline: as §4
[5] = test system: Botryosphaeria berengeriana; experiment: Antifungal activity against Physalospora pyricola Nose QDAU 12 by microplate XTT assay; outline: as §1
[6] = test system: Fusarium oxysporum f. sp. cucumerinum; experiment: Antifungal activity against Fusarium oxysporum f.sp.cucumerinum QDAU 16 by microplate XTT assay; outline: as §1
Vibrio parahaemolyticus = experiment: Antibacterial activity against Vibrio parahaemolyticus QDIO 8 by microplate XTT assay; outline: as §4
Vibrio harveyi = experiment: Antibacterial activity against Vibrio harveyi QDIO 7 by microplate XTT assay; outline: as §4
Alternaria solani = experiment: Antifungal activity against Alternaria solani QDAU 14 by microplate XTT assay; outline: as §1
Fusarium graminearum = experiment: Antifungal activity against Fusarium graminearum QDAU 10 by microplate XTT assay
Outline: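 Plant-pathogenic fungal strain supplied by Qingdao Agricultural University; MIC determined by microplate assay with amphotericin B as positive control.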

Escherichia coli = experiment: Antibacterial activity against Escherichia coli EMBLC 1 by microplate XTT assay; outline: as §4
[7] = test system: Colletotrichum gloeosporioides; experiment: Antifungal activity against Glomerella cingulata QDAU 2 by microplate XTT assay; outline: as §1
Fusarium solani = experiment: Antifungal activity against Fusarium solani QDAU 15 by microplate XTT assay; outline: as §1
Aeromonas hydrophila = experiment: Antibacterial activity against Aeromonas hydrophila QDIO 1 by microplate XTT assay; outline: as §4
Vibrio vulnificus = experiment: Antibacterial activity against Vibrio vulnificus QDIO 9 by microplate XTT assay; outline: as §4
Cytospora mali = experiment: Antifungal activity against Valsa mali QDAU 13 by microplate XTT assay; outline: as §1
Bipolaris maydis = experiment: Antifungal activity against Helminthosporium maydis QDAU 18 by microplate XTT assay; outline: as §1
Vibrio anguillarum = experiment: Antibacterial activity against Vibrio anguillarum QDIO 6 by microplate XTT assay; outline: as §4
Micrococcus luteus = experiment: Antibacterial activity against Micrococcus luteus QDIO 3 by microplate XTT assay; outline: as §4
[8] = test system: Fusarium oxysporum f. sp. radicis-lycopersici; experiment: as §2; outline: as §1
[9] = test system: Fusarium oxysporum f. sp. momordicae; experiment: as §3; outline: as §1

CC(C)[C@H]1CCc2coc3cc(C(=O)O)cc1c23
MIC [1]: 8 µg/mL (≈ 32.7 µM) | MIC [2]: 64 µg/mL (≈ 262 µM) | MIC (Bipolaris sorokiniana): 1 µg/mL (≈ 4.09 µM) | MIC (Penicillium digitatum): 8 µg/mL (≈ 32.7 µM) | MIC [3]: 2 µg/mL (≈ 8.19 µM) | MIC (Edwardsiella tarda): inactive | MIC [4]: 16 µg/mL (≈ 65.5 µM) | MIC (Pseudomonas aeruginosa): 8 µg/mL (≈ 32.7 µM) | MIC [5]: 4 µg/mL (≈ 16.4 µM) | MIC [6]: 1 µg/mL (≈ 4.09 µM) | MIC (Vibrio parahaemolyticus): 4 µg/mL (≈ 16.4 µM) | MIC (Vibrio harveyi): 8 µg/mL (≈ 32.7 µM) | MIC (Alternaria solani): 4 µg/mL (≈ 16.4 µM) | MIC (Fusarium graminearum): 8 µg/mL (≈ 32.7 µM) | MIC (Escherichia coli): 8 µg/mL (≈ 32.7 µM) | MIC [7]: 1 µg/mL (≈ 4.09 µM) | MIC (Fusarium solani): 4 µg/mL (≈ 16.4 µM) | MIC (Aeromonas hydrophila): 8 µg/mL (≈ 32.7 µM) | MIC (Vibrio vulnificus): 64 µg/mL (≈ 262 µM) | MIC (Cytospora mali): 16 µg/mL (≈ 65.5 µM) | MIC (Bipolaris maydis): inactive | MIC (Vibrio anguillarum): inactive | MIC (Micrococcus luteus): 32 µg/mL (≈ 131 µM)

C[C@H](CO)[C@H]1CCc2coc3cc(C(=O)O)cc1c23
MIC [1]: inactive | MIC [8]: inactive | MIC (Bipolaris sorokiniana): 8 µg/mL (≈ 30.7 µM) | MIC (Penicillium digitatum): 8 µg/mL (≈ 30.7 µM) | MIC [9]: inactive | MIC (Edwardsiella tarda): inactive | MIC [4]: inactive | MIC (Pseudomonas aeruginosa): 8 µg/mL (≈ 30.7 µM) | MIC [5]: 4 µg/mL (≈ 15.4 µM) | MIC [6]: 2 µg/mL (≈ 7.68 µM) | MIC (Vibrio parahaemolyticus): 32 µg/mL (≈ 123 µM) | MIC (Vibrio harveyi): 16 µg/mL (≈ 61.5 µM) | MIC (Alternaria solani): 32 µg/mL (≈ 123 µM) | MIC (Fusarium graminearum): inactive | MIC (Escherichia coli): 16 µg/mL (≈ 61.5 µM) | MIC [7]: 4 µg/mL (≈ 15.4 µM) | MIC (Fusarium solani): 32 µg/mL (≈ 123 µM) | MIC (Aeromonas hydrophila): 64 µg/mL (≈ 246 µM) | MIC (Vibrio vulnificus): inactive | MIC (Cytospora mali): inactive | MIC (Bipolaris maydis): inactive | MIC (Vibrio anguillarum): inactive | MIC (Micrococcus luteus): inactive

CC(C)[C@H]1CC[C@@H](C)[C@]2(O)CCC(C(=O)O)=C[C@H]12
MIC [1]: inactive | MIC [8]: inactive | MIC (Bipolaris sorokiniana): inactive | MIC (Penicillium digitatum): inactive | MIC [9]: inactive | MIC (Edwardsiella tarda): inactive | MIC [4]: inactive | MIC (Pseudomonas aeruginosa): inactive | MIC [5]: inactive | MIC [6]: 32 µg/mL (≈ 127 µM) | MIC (Vibrio parahaemolyticus): inactive | MIC (Vibrio harveyi): inactive | MIC (Alternaria solani): inactive | MIC (Fusarium graminearum): inactive | MIC (Escherichia coli): inactive | MIC [7]: inactive | MIC (Fusarium solani): inactive | MIC (Aeromonas hydrophila): inactive | MIC (Vibrio vulnificus): inactive | MIC (Cytospora mali): inactive | MIC (Bipolaris maydis): 16 µg/mL (≈ 63.4 µM) | MIC (Vibrio anguillarum): inactive | MIC (Micrococcus luteus): inactive

C[C@@H]1[C@H](O)[C@@H](C)/C=C/C=C/C=C/C=C/C=C/C=C/C=C/[C@H](O[C@@H]2O[C@H](C)[C@@H](O)[C@H](N)[C@@H]2O)C[C@@H]2O[C@](O)(C[C@@H](O)C[C@@H](O)[C@H](O)CC[C@@H](O)C[C@@H](O)CC(=O)O[C@H]1C)C[C@H](O)[C@H]2C(=O)O [AMPHOTERICIN B]
MIC [1]: 0.5 µg/mL (≈ 0.541 µM) | MIC [2]: 2 µg/mL (≈ 2.16 µM) | MIC (Bipolaris sorokiniana): 0.5 µg/mL (≈ 0.541 µM) | MIC (Penicillium digitatum): 2 µg/mL (≈ 2.16 µM) | MIC [3]: 1 µg/mL (≈ 1.08 µM) | MIC [4]: 8 µg/mL (≈ 8.66 µM) | MIC [5]: 2 µg/mL (≈ 2.16 µM) | MIC [6]: 0.5 µg/mL (≈ 0.541 µM) | MIC (Alternaria solani): 2 µg/mL (≈ 2.16 µM) | MIC (Fusarium graminearum): 2 µg/mL (≈ 2.16 µM) | MIC [7]: 0.5 µg/mL (≈ 0.541 µM) | MIC (Fusarium solani): 4 µg/mL (≈ 4.33 µM) | MIC (Cytospora mali): 8 µg/mL (≈ 8.66 µM) | MIC (Bipolaris maydis): 2 µg/mL (≈ 2.16 µM)

O=C(N[C@H](CO)[C@H](O)c1ccc([N+](=O)[O-])cc1)C(Cl)Cl [CHLORAMPHENICOL]
MIC (Edwardsiella tarda): 0.5 µg/mL (≈ 1.55 µM) | MIC (Pseudomonas aeruginosa): 2 µg/mL (≈ 6.19 µM) | MIC (Vibrio parahaemolyticus): 4 µg/mL (≈ 12.4 µM) | MIC (Vibrio harveyi): 1 µg/mL (≈ 3.09 µM) | MIC (Escherichia coli): 2 µg/mL (≈ 6.19 µM) | MIC (Aeromonas hydrophila): 4 µg/mL (≈ 12.4 µM) | MIC (Vibrio vulnificus): 1 µg/mL (≈ 3.09 µM) | MIC (Vibrio anguillarum): 1 µg/mL (≈ 3.09 µM) | MIC (Micrococcus luteus): 4 µg/mL (≈ 12.4 µM)

C=C1CC[C@H](C(C)C)[C@@H]2C=C(C(=O)O)CC[C@H]12
MIC [1]: inactive | MIC [2]: 64 µg/mL (≈ 273 µM) | MIC (Bipolaris sorokiniana): inactive | MIC (Penicillium digitatum): inactive | MIC [9]: inactive | MIC (Edwardsiella tarda): inactive | MIC [4]: inactive | MIC (Pseudomonas aeruginosa): 4 µg/mL (≈ 17.1 µM) | MIC [5]: 8 µg/mL (≈ 34.1 µM) | MIC [6]: 16 µg/mL (≈ 68.3 µM) | MIC (Vibrio parahaemolyticus): 8 µg/mL (≈ 34.1 µM) | MIC (Vibrio harveyi): 2 µg/mL (≈ 8.53 µM) | MIC (Alternaria solani): inactive | MIC (Fusarium graminearum): inactive | MIC (Escherichia coli): 8 µg/mL (≈ 34.1 µM) | MIC [7]: 1 µg/mL (≈ 4.27 µM) | MIC (Fusarium solani): inactive | MIC (Aeromonas hydrophila): 8 µg/mL (≈ 34.1 µM) | MIC (Vibrio vulnificus): 64 µg/mL (≈ 273 µM) | MIC (Cytospora mali): 32 µg/mL (≈ 137 µM) | MIC (Bipolaris maydis): inactive | MIC (Vibrio anguillarum): inactive | MIC (Micrococcus luteus): 32 µg/mL (≈ 137 µM)

C=C1CC[C@H](C(C)C)[C@H]2C=C(C(=O)O)C[C@@H](O)[C@H]12
MIC [1]: inactive | MIC [2]: 64 µg/mL (≈ 256 µM) | MIC (Bipolaris sorokiniana): inactive | MIC (Penicillium digitatum): 16 µg/mL (≈ 63.9 µM) | MIC [9]: inactive | MIC (Edwardsiella tarda): inactive | MIC [4]: inactive | MIC (Pseudomonas aeruginosa): inactive | MIC [5]: 1 µg/mL (≈ 3.99 µM) | MIC [6]: 32 µg/mL (≈ 128 µM) | MIC (Vibrio parahaemolyticus): inactive | MIC (Vibrio harveyi): inactive | MIC (Alternaria solani): inactive | MIC (Fusarium graminearum): inactive | MIC (Escherichia coli): inactive | MIC [7]: inactive | MIC (Fusarium solani): inactive | MIC (Aeromonas hydrophila): inactive | MIC (Vibrio vulnificus): inactive | MIC (Cytospora mali): inactive | MIC (Bipolaris maydis): inactive | MIC (Vibrio anguillarum): inactive | MIC (Micrococcus luteus): inactive

CC(C)[C@H]1CCC(=O)c2cc(O)c(C(=O)O)cc21
MIC [1]: inactive | MIC [8]: inactive | MIC (Bipolaris sorokiniana): inactive | MIC (Penicillium digitatum): inactive | MIC [9]: inactive | MIC (Edwardsiella tarda): 1 µg/mL (≈ 4.03 µM) | MIC [4]: inactive | MIC (Pseudomonas aeruginosa): inactive | MIC [5]: 4 µg/mL (≈ 16.1 µM) | MIC [6]: 64 µg/mL (≈ 258 µM) | MIC (Vibrio parahaemolyticus): inactive | MIC (Vibrio harveyi): inactive | MIC (Alternaria solani): inactive | MIC (Fusarium graminearum): inactive | MIC (Escherichia coli): inactive | MIC [7]: inactive | MIC (Fusarium solani): inactive | MIC (Aeromonas hydrophila): inactive | MIC (Vibrio vulnificus): inactive | MIC (Cytospora mali): inactive | MIC (Bipolaris maydis): inactive | MIC (Vibrio anguillarum): 2 µg/mL (≈ 8.06 µM) | MIC (Micrococcus luteus): inactive

— ChEMBL document CHEMBL4334479, “Trichocadinins B-G: Antimicrobial Cadinane Sesquiterpenes from Trichoderma virens QA-8, an Endophytic Fungus Obtained from the Medicinal Plant Artemisia argyi” (2019)
